Experiments:
[1] = target: Sigma non-opioid intracellular receptor 1 (Rattus norvegicus, UniProt Q9R0C9); experiment: Inhibition of [3H]NANM binding to sigma receptor obtained from tissue homogenate preparation of fresh whole rat brain minus cerebellum; type: tissue-based
Method in brief: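 Radioligand displacement in homogenate of fresh whole rat brain minus cerebellum. The PCP site was labelled with [3H]TCP and the sigma site with [3H]NANM. IC50 values were read from inhibition curves and converted to Ki with the Cheng-Prusoff equation. Experiments were run in triplicate and reported as mean ± standard deviation of three experiments.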

[2] = Inhibition of [3H]-TCP binding to PCP receptor obtained from tissue homogenate preparation of fresh whole rat brain minus cerebellum

Chain of Sigma non-opioid intracellular receptor 1 (Q9R0C9 whole entry): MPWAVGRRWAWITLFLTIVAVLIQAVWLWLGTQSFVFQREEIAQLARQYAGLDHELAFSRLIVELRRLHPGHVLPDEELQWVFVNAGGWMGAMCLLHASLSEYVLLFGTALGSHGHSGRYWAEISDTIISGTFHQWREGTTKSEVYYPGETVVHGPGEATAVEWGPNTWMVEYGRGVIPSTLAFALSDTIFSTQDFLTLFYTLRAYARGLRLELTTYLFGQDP

Compound | IC50 [1] | IC50 [2]
c1ccc2c(c1)C1CCCCC21N1CCCCC1 (stereo not given) | 330 nM | –
c1ccc(C2(N3CCCCC3)CCCCC2)cc1 [PHENCYCLIDINE] | – | 91 nM
c1ccc2c(c1)C1CCC2(N2CCCCC2)CC1 | 319 nM | –
O=C(OCCN1CCOCC1)C1(c2ccccc2)CCCCC1 | 44 nM | –
c1ccc2c(c1)C1CCC2(N2CCCCC2)C1 (stereo not given) | 365 nM | –

Reference: ChEMBL document CHEMBL1131468, “Rigid phencyclidine analogues. Binding to the phencyclidine and sigma 1 receptors” (J Med Chem, 1998)
